Laboratory results reported in ChEMBL document CHEMBL4689842, “EUbOPEN Chemogenomics Library wave 1” (2021).

Test system: Fibroblast
Assay: Multiplex assay against human fibroblast
Assay type: toxicity, cell-based
How it was run: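 Phenotypes for tubulin, mitochondrial mass and membrane permeability are expressed as per cents of healthy-nucleus cells. Cells were stained live at seeding with Hoechst33342, BioTracker Green Microtubule Cytoskeleton Dye, MitoTracker Red and Annexin V Alexa Fluor 680, then imaged after compound addition on a CQ1 microscope at 37°C and 5% CO2. Machine-learning gating in CellPathfinder separated Hoechst high-intensity objects from normal cells, divided normal cells by nuclear state (healthy, pyknosed, fragmented) and divided pyknosed cells into mitotic or apoptotic.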

[1] = 12 h, 1 µM, compound concentration 1 uM, replicate 1
[2] = 12 h, 1 µM, compound concentration 1 uM, replicate 2
[3] = 12 h, 10 µM, compound concentration 10 uM, replicate 1
[4] = 12 h, 10 µM, compound concentration 10 uM, replicate 2
[5] = 24 h, 1 µM, compound concentration 1 uM, replicate 1
[6] = 24 h, 1 µM, compound concentration 1 uM, replicate 2
[7] = 24 h, 10 µM, compound concentration 10 uM, replicate 1
[8] = 24 h, 10 µM, compound concentration 10 uM, replicate 2
[9] = 48 h, 1 µM, compound concentration 1 uM, replicate 1
[10] = 48 h, 1 µM, compound concentration 1 uM, replicate 2
[11] = 48 h, 10 µM, compound concentration 10 uM, replicate 1
[12] = 48 h, 10 µM, compound concentration 10 uM, replicate 2

SMILES: Cl.Oc1ccc2c3c1O[C@H]1c4[nH]c5c(c4C[C@@]4(O)[C@@H](C2)N(CC2CC2)CC[C@]314)C[C@@]1(O)[C@H]2Cc3ccc(O)c4c3[C@@]1(CCN2CC1CC1)[C@H]5O4
- Population Apoptotic (%) [1]: 71%
- Population Fragmented Nuclei (%) [1]: 27%
- Population Healthy Nuclei (%) [1]: 40%
- Population Hoechst High Intensity Objects (%) [1]: 15%
- Population Membrane Permeable-Phenotype (%) [1]: 20%
- Population Mitochondria Different-Phenotype (%) [1]: 11%
- Population Mitotic Cells (%) [1]: 28%
- Population Normal (%) [1]: 84%
- Population Pyknosed Nuclei (%) [1]: 32%
- Population Tubulin-Different-Phenotype (%) [1]: 31%
- Total Cell Count [1]: 103
- Population Apoptotic (%) [2]: 42%
- Population Fragmented Nuclei (%) [2]: 3%
- Population Healthy Nuclei (%) [2]: 86%
- Population Hoechst High Intensity Objects (%) [2]: 9%
- Population Membrane Permeable-Phenotype (%) [2]: 10%
- Population Mitochondria Different-Phenotype (%) [2]: 19%
- Population Mitotic Cells (%) [2]: 57%
- Population Normal (%) [2]: 90%
- Population Pyknosed Nuclei (%) [2]: 10%
- Population Tubulin-Different-Phenotype (%) [2]: 17%
- Total Cell Count [2]: 97
- Population Apoptotic (%) [3]: 69%
- Population Fragmented Nuclei (%) [3]: 23%
- Population Healthy Nuclei (%) [3]: 47%
- Population Hoechst High Intensity Objects (%) [3]: 8%
- Population Membrane Permeable-Phenotype (%) [3]: 25%
- Population Mitochondria Different-Phenotype (%) [3]: 5%
- Population Mitotic Cells (%) [3]: 30%
- Population Normal (%) [3]: 91%
- Population Pyknosed Nuclei (%) [3]: 28%
- Population Tubulin-Different-Phenotype (%) [3]: 41%
- Total Cell Count [3]: 173
- Population Apoptotic (%) [4]: 93%
- Population Fragmented Nuclei (%) [4]: 12%
- Population Healthy Nuclei (%) [4]: 48%
- Population Hoechst High Intensity Objects (%) [4]: 7%
- Population Membrane Permeable-Phenotype (%) [4]: 52%
- Population Mitochondria Different-Phenotype (%) [4]: 26%
- Population Mitotic Cells (%) [4]: 6%
- Population Normal (%) [4]: 92%
- Population Pyknosed Nuclei (%) [4]: 38%
- Population Tubulin-Different-Phenotype (%) [4]: 89%
- Total Cell Count [4]: 73
- Population Apoptotic (%) [5]: 66%
- Population Fragmented Nuclei (%) [5]: 19%
- Population Healthy Nuclei (%) [5]: 51%
- Population Hoechst High Intensity Objects (%) [5]: 14%
- Population Membrane Permeable-Phenotype (%) [5]: 27%
- Population Mitochondria Different-Phenotype (%) [5]: 2%
- Population Mitotic Cells (%) [5]: 33%
- Population Normal (%) [5]: 85%
- Population Pyknosed Nuclei (%) [5]: 29%
- Population Tubulin-Different-Phenotype (%) [5]: 43%
- Total Cell Count [5]: 84
- Population Apoptotic (%) [6]: 25%
- Population Fragmented Nuclei (%) [6]: 3%
- Population Healthy Nuclei (%) [6]: 91%
- Population Hoechst High Intensity Objects (%) [6]: 4%
- Population Membrane Permeable-Phenotype (%) [6]: 10%
- Population Mitochondria Different-Phenotype (%) [6]: 13%
- Population Mitotic Cells (%) [6]: 75%
- Population Normal (%) [6]: 95%
- Population Pyknosed Nuclei (%) [6]: 4%
- Population Tubulin-Different-Phenotype (%) [6]: 18%
- Total Cell Count [6]: 94
- Population Apoptotic (%) [7]: 65%
- Population Fragmented Nuclei (%) [7]: 18%
- Population Healthy Nuclei (%) [7]: 62%
- Population Hoechst High Intensity Objects (%) [7]: 15%
- Population Membrane Permeable-Phenotype (%) [7]: 25%
- Population Mitochondria Different-Phenotype (%) [7]: 3%
- Population Mitotic Cells (%) [7]: 34%
- Population Normal (%) [7]: 84%
- Population Pyknosed Nuclei (%) [7]: 19%
- Population Tubulin-Different-Phenotype (%) [7]: 27%
- Total Cell Count [7]: 178
- Population Apoptotic (%) [8]: 76%
- Population Fragmented Nuclei (%) [8]: 13%
- Population Healthy Nuclei (%) [8]: 58%
- Population Hoechst High Intensity Objects (%) [8]: 13%
- Population Membrane Permeable-Phenotype (%) [8]: 48%
- Population Mitochondria Different-Phenotype (%) [8]: 33%
- Population Mitotic Cells (%) [8]: 23%
- Population Normal (%) [8]: 86%
- Population Pyknosed Nuclei (%) [8]: 28%
- Population Tubulin-Different-Phenotype (%) [8]: 77%
- Total Cell Count [8]: 91
- Population Apoptotic (%) [9]: 60%
- Population Fragmented Nuclei (%) [9]: 26%
- Population Healthy Nuclei (%) [9]: 52%
- Population Hoechst High Intensity Objects (%) [9]: 16%
- Population Membrane Permeable-Phenotype (%) [9]: 32%
- Population Mitochondria Different-Phenotype (%) [9]: 5%
- Population Mitotic Cells (%) [9]: 40%
- Population Normal (%) [9]: 83%
- Population Pyknosed Nuclei (%) [9]: 21%
- Population Tubulin-Different-Phenotype (%) [9]: 43%
- Total Cell Count [9]: 85
- Population Apoptotic (%) [10]: 75%
- Population Fragmented Nuclei (%) [10]: 16%
- Population Healthy Nuclei (%) [10]: 78%
- Population Hoechst High Intensity Objects (%) [10]: 7%
- Population Membrane Permeable-Phenotype (%) [10]: 18%
- Population Mitochondria Different-Phenotype (%) [10]: 0%
- Population Mitotic Cells (%) [10]: 25%
- Population Normal (%) [10]: 92%
- Population Pyknosed Nuclei (%) [10]: 4%
- Population Tubulin-Different-Phenotype (%) [10]: 26%
- Total Cell Count [10]: 103
- Population Apoptotic (%) [11]: 61%
- Population Fragmented Nuclei (%) [11]: 31%
- Population Healthy Nuclei (%) [11]: 55%
- Population Hoechst High Intensity Objects (%) [11]: 18%
- Population Membrane Permeable-Phenotype (%) [11]: 30%
- Population Mitochondria Different-Phenotype (%) [11]: 6%
- Population Mitotic Cells (%) [11]: 38%
- Population Normal (%) [11]: 81%
- Population Pyknosed Nuclei (%) [11]: 12%
- Population Tubulin-Different-Phenotype (%) [11]: 34%
- Total Cell Count [11]: 172
- Population Apoptotic (%) [12]: 66%
- Population Fragmented Nuclei (%) [12]: 29%
- Population Healthy Nuclei (%) [12]: 66%
- Population Hoechst High Intensity Objects (%) [12]: 10%
- Population Membrane Permeable-Phenotype (%) [12]: 14%
- Population Mitochondria Different-Phenotype (%) [12]: 1%
- Population Mitotic Cells (%) [12]: 33%
- Population Normal (%) [12]: 89%
- Population Pyknosed Nuclei (%) [12]: 3%
- Population Tubulin-Different-Phenotype (%) [12]: 41%
- Total Cell Count [12]: 94
